Data reported in publication PMC5987874 (The Journal of General Physiology, 2018).
Numbering of substitutions follows the chain as printed. Values joined by “and” are separate entries in the source; they are usually repeats but may differ in a detail not shown here. Identical values can stand only once. Like-named read-outs stand apart in the source and are kept apart here.

Legend:
[1] = target: T1, human Hv1 H140A (H^2.40A) (Homo sapiens, UniProt Q96D96, H140A); details: ref Ramsey et al., 2006; cited from earlier work
T1 sequence (Q96D96 1-273 H140A): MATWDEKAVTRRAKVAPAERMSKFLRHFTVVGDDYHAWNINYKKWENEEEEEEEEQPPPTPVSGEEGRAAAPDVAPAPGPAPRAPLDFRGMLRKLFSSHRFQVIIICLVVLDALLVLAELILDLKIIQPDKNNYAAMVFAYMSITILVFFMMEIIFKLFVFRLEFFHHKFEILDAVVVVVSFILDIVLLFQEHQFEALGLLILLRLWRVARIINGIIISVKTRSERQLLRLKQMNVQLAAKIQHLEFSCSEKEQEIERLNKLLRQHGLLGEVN

[2] = target: T2, human Hv1 E119H-H140A-H193A (Homo sapiens, UniProt Q96D96, E119H/H140A/H193A); assay: Whole-cell voltage clamp, Zn^2+ modulation of GAQ gating; assay type: cell-based
T2 sequence (Q96D96 1-273 E119H/H140A/H193A): T1 sequence (Q96D96 1-273 H140A) with E119H, H193A
Outline: (§1)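 Whole-cell patch clamp at ~21°C. Pipette and bath (mM): ~80 TMA-MeSO3, 100 Bis-Tris, 8 HCl, pH 6.5, 310–320 mOsm. ZnCl2 was diluted into bath solution and applied by gravity superfusion, at least 2 min per change. Test step voltage was set per construct from its V0.5. G_STEP = end-of-step current/(V−V_REV). Effect = 1 − G_Zn/G_control, fitted to the Hill equation. IC50 and nH are means ± SEM from separate cells. ΔpIC50 was tested by unpaired t test, P<0.05.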

[3] = target: T3, human Hv1 H193A (H^3.71A) (Homo sapiens, UniProt Q96D96, H193A); assay: as above; assay type: cell-based
T3 sequence (Q96D96 1-273 H193A): T1 sequence (Q96D96 1-273 H140A) with A140H, H193A
Outline: as §1

[4] = target: T1, human Hv1 H140A (H^2.40A); assay: as above; assay type: cell-based
Outline: as §1

human Hv1 D130H-H140A = target: T4, human Hv1 D130H-H140A (Homo sapiens, UniProt Q96D96, D130H/H140A); assay: as above; assay type: cell-based
T4 sequence (Q96D96 1-273 D130H/H140A): T1 sequence (Q96D96 1-273 H140A) with D130H
Outline: as §1

[5] = VSTEP 100 mV, calculated as log (IC50)
[6] = read-out: IC50, fit of the mean data to a Hill function, Fig. 2C

Mean ΔpIC50 = (pIC50_1 - pIC50_2) ([2]; E119H-H140A-H193A vs H140A-H193A, positive = increase in Zn^2+ potency): 2.4 and 2.39
nH, fit of the mean data to a Hill function ([2]; Fig. 4A): 0.7
Hill value ([2]; VSTEP 60 mV): 0.84
pIC50 ([2]; VSTEP 60 mV, calculated as log (IC50)): 5.15
change of Zn^2+ IC50 ([2]; from H140A-H193A to E119H-H140A-H193A): 2.4 fold
IC50 ([2]; read-out: IC50, fit of the mean data to a Hill function, Fig. 4A): 7.6 µM
IC50 ([2]; read-out: Mean IC50 @ VSTEP, VSTEP 60 mV, pH 6.5, mean of fits in separate cells): 7.3 µM
nH, fit of the mean data to a Hill function ([3]; Fig. 2C): 1.0
Mean ΔpIC50 = (pIC50_1 - pIC50_2) ([3]; H193A vs WT): −1.37
Hill value ([3]; VSTEP 100 mV): 1.04
pIC50 [3, 5]: −4.06
IC50 [3, 6]: 82.2 µM
nH, fit of the mean data to a Hill function ([4]; Fig. 2C): 0.7
Mean ΔpIC50 = (pIC50_1 - pIC50_2) ([4]; H140A vs WT): −1.02
Hill value ([4]; VSTEP 100 mV): 0.67
pIC50 [4, 5]: −4.41
IC50 [4, 6]: 39 µM
Mean ΔpIC50 = (pIC50_1 - pIC50_2) (human Hv1 D130H-H140A; D130H-H140A vs H140A): 0.01
nH, fit of the mean data to a Hill function (human Hv1 D130H-H140A; Fig. 4C): 0.5
Hill value (human Hv1 D130H-H140A; VSTEP 80 mV): 0.58
pIC50 (human Hv1 D130H-H140A; VSTEP 80 mV, calculated as log (IC50)): −4.42
IC50 (human Hv1 D130H-H140A; read-out: IC50, fit of the mean data to a Hill function, Fig. 4C): 39.7 µM
IC50 (human Hv1 D130H-H140A; read-out: Mean IC50 @ VSTEP, VSTEP 80 mV, pH 6.5, mean of fits in separate cells): 41.5 µM
Compound: [Cl-].[Cl-].[Zn+2] [Zn^2+, ZnCl2]
decrease of Zn^2+ potency by single mutation [1]: 10- to 30 fold
